UPR XBP1 act: adaptive UPR (XBP1) activation; CHO-XBP1 luciferase reporter, IRE1-XBP1 UPR activation, luminescence; percent of tunicamycin response, DMSO as zero; activation, % at 20 µM; 330,000 tested, 0.33% active; AID 463104;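 active = versus positive control, 20 µM dose yields 30% or more activation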
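Assay system: IRE1-XBP1 luciferase reporter CHO line. Input: 1000 cells/well. Buffer or medium: F12 with 10% serum. Doses: 20 µM, 1% DMSO. Times: overnight seeding at 37 °C, 6 h compound treatment at 37 °C. Technique: Steady-Glo luciferase glow luminescence, 10 min after reagent addition.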
UPR CHOP act: apoptotic UPR (CHOP) activation. CHO-CHOP luciferase reporter, luminescence; percent of tunicamycin response over DMSO baseline. activation, % at 10 µM. 330,000 tested, 0.34% active;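 active = at 10 µM dose, activation of 40% or more, normalized to positive control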
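System: CHO-CHOP luciferase reporter cell line | Buffer or medium: F12 medium containing 10% fetal bovine serum | Doses: One dose, 10 µM in 0.5% DMSO | Times: 6 h compound exposure at 37 °C after overnight seeding | Signal: Luciferase luminescence | Read-out: % activation vs tunicamycin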
CHOP inhibitor: blocks CHOP induction under ER stress; CHO-K1 CHOP-promoter luciferase, tunicamycin-induced, 15-18 h; 220,000 tested, 3.8% active; AID 2732; inhibition, % at 10 µM;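 active = compounds that reduced the stress-induced luciferase reporter signal by more than about 70% of percent inhibition, limit read from the data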
aDG glyco act: increases alpha dystroglycan glycosylation; Pro5-aDG cells, alpha-DG glycosylation AlphaScreen (IIH6); 0% Pro5, 100% B10-LARGE cell signal; activation, % at 10 µM; 360,000 tested, 0.22% active;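 active = activation of at least 8% versus controls, or a plate z-score of at least 8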;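 also: Pro5 are CHO cells carrying HIG-tagged alpha-DG that lacks glycosylation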
NR3A LBD binder: modulates the human NR3A ligand-binding domain; Tm shift relative to glycine control, % at 25 µM; 340,000 tested, 2.5% active; NR3A LBD differential scanning fluorimetry, Tm shift; 0% = protein alone, 100% = glycine-bound protein;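 active = melting temperature shift of at least 10% of the positive control shift, at one fixed dose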
MPTP inh: permeability transition pore inhibition | 360,000 tested, 1.4% active | inhibition, % at 10 µM | AID 602449 | isolated mouse mitochondria, Ca2+ swelling absorbance, 30 min;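 active = inhibition of 50% or more, scaled per plate between neutral and stimulator controls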
Numbers stand for hits; n = inactive; x = not tested or not shown. The list is not random: actives were taken first. Their share in the collection is about 5.6%.

SMILES | UPR XBP1 act | UPR CHOP act | CHOP inhibitor | aDG glyco act | NR3A LBD binder | MPTP inh
CC(=O)N1c2ccc(S(=O)(=O)N3CCC(C(=O)N4CCN(c5ccccc5F)CC4)CC3)cc2CC1C (centres undefined) | n | n | x | n | n | n
Oc1ccc(Br)cc1-c1cc(-c2ccco2)[nH]n1 | n | n | 80 | n | 19 | n
O=C(c1cccc(C(F)(F)F)c1)C1CCCN(C(=O)CN2CCOC2=O)C1 (centres undefined) | n | n | x | n | 11 | n
Cn1c(SCC(=O)N2CCN(c3ccccc3)CC2)nnc1-c1ccncc1 | n | n | n | n | 11 | n
CC(=O)Nc1ccc(NC(=S)NC(=O)c2cc3ccccc3o2)cc1 | n | n | n | n | 16 | n
Nc1cc(-c2cccc(F)c2)nn1S(=O)(=O)c1cccc2nsnc12 | n | n | n | n | n | n
COc1ccc(NC(=O)c2cccc(Oc3ccc([N+](=O)[O-])cc3Cl)c2)cc1 | n | n | n | n | n | n
O=C(C1CCN(S(=O)(=O)c2ccc(F)cc2)CC1)N1CCCC(C(F)(F)F)C1 (centres undefined) | n | n | x | n | n | n
Oc1c(-c2cc(-c3ccco3)[nH]n2)ccc2ccccc12 | n | n | 75 | n | 21 | n
O=C(O)c1cccc(N2C(=O)/C(=C/c3ccc(SCc4ccc(Cl)cc4)o3)SC2=S)c1 | x | x | 75.2 | n | 14.8 | n
Cn1nnnc1SCC(=O)Nc1ccc(Oc2ccccc2)cc1 | n | n | 75 | n | n | n
Cc1cn2c(N)c(/C=C3\C=Nc4ccccc43)c(=O)nc2s1 | n | n | n | n | 16 | n
CCn1c(CC(=O)Nc2ccc(C)cc2)nnc1SCC(=O)N1CCOCC1 | n | n | x | n | n | n
Cc1c(-c2ccccc2)oc2c(C(=O)N3CCN(c4ccccc4F)CC3)cccc2c1=O | n | n | 71 | n | n | n
Nc1nc(CN2CCN(c3cccc(Cl)c3)CC2)nc(N2CCCc3ccccc32)n1 | n | n | 88 | n | n | n
NC(N)=NN=C1c2ccccc2-c2ccccc21 | n | n | x | n | 23 | n
Nc1ccc2nc(-c3ccc(Cl)cc3)[nH]c2c1 | n | n | n | n | n | n
COCCCN1C(=O)C(CC(=O)NC(c2ccccc2)c2ccccc2)CC(C(=O)N(C(C)C)C(C)C)=C1C (centres undefined) | x | x | x | n | x | n
OCc1ccccc1-c1cnc2cccnn12 | x | x | x | n | x | n
Oc1ccc(N2CCN(CC(O)c3ccccc3)CC2)cc1 (centres undefined) | n | n | x | n | 32 | n
CCS(=O)(=O)CCSc1nc2ccccc2s1 | n | n | n | n | n | n
CCOc1ccc(NC(=O)C[n+]2ccc(N(C)C)cc2)cc1 | n | n | n | n | n | n
CCOC(=O)c1ccccc1NC(=O)c1c(F)c(F)c(F)c(F)c1F | n | n | 73 | n | n | n
Cc1ccc(NC(=O)Cn2nnc(C(=O)Nc3ccc(F)c(Cl)c3)c2N)cc1 | n | n | x | n | 32 | n
Cc1ccc(OCC(O)Cn2c(NCCc3ccccc3)nc3c2c(=O)[nH]c(=O)n3C)cc1 (centres undefined) | n | n | n | n | 10.7 | n
SMILES | UPR XBP1 act | UPR CHOP act | CHOP inhibitor | aDG glyco act | NR3A LBD binder | MPTP inh
Cc1nn(-c2ccccc2)c(Cl)c1C(=O)OCC(=O)NCCc1ccccc1 | n | n | x | n | n | n
CCCOc1ccc(/C=C/C(=O)NCc2ccccc2)cc1 | n | n | n | n | 12 | n
O=C1CSC(=Nc2ccc(Cl)cc2)N1Cc1ccco1 | n | n | n | n | n | n
O=C(COc1nc2ccccc2nc1N1CCOCC1)Nc1cccc(S(=O)(=O)N2CCCCC2)c1 | n | n | n | n | n | n
CCN(c1cccc(C)c1)c1nc2ccsc2c(=O)s1 | n | n | 73.4 | n | n | n
Clc1nssc1=Nc1ccccc1 | x | x | 86 | n | n | n
Cc1[nH]n(C(N)=S)c(=O)c1N=Nc1cc(C(F)(F)F)ccc1Cl | n | n | x | n | 12 | n
CC(=O)N(C)c1ccc(NS(=O)(=O)c2cccc3nsnc23)cc1 | n | n | x | n | n | n
O=C(Cn1ccc(C(F)(F)F)n1)Nc1cccc(S(=O)(=O)N2CCCCC2)c1 | n | n | n | n | n | n
Cc1ccc2nc(NC(=O)c3ccccn3)sc2c1 | n | n | 97.0 | n | n | n
Cc1ccc(/C=C2\SC(=S)N(CCC(=O)NNC(=O)c3ccc(O)cc3)C2=O)cc1 | n | n | x | n | 23 | n
O=C(C1CCN(S(=O)(=O)c2cccnc2)CC1)N1CCN(c2ccccc2Cl)CC1 | n | n | n | n | n | n
Cc1cccc(NC(=O)CCc2ccc(S(=O)(=O)NC3CCCCC3)cc2)c1 | n | n | 72 | n | n | n
Cc1ccc(S(=O)(=O)N2CCOCC2)cc1C(=O)Nc1nc2ccccc2[nH]1 | n | n | n | n | n | n
CN(C)CCN(C(=O)CCc1ccccc1)c1nc2c(F)cc(F)cc2s1 | n | n | 71 | n | n | n
O=C(Cn1cnc2c(nnn2Cc2ccccc2)c1=O)c1ccccc1 | n | n | n | n | 12 | n
Nc1nonc1-n1nnc(C(=O)N/N=C/c2ccc(O)cc2)c1COc1ccc(F)cc1 | n | n | n | n | n | n
COc1ccc(C)cc1NC(=O)C(NCC1CCCO1)c1ccccc1 (centres undefined) | n | n | n | n | 15 | n
O=C(CCl)NC(=O)NC12CC3CC(CC(C3)C1)C2 | x | x | 103 | n | n | n
CC(C)(C)OC(=O)NCc1ccc(NC(=O)c2nc[nH]c2C(=O)NCCN(CCNC(=O)c2[nH]cnc2C(=O)Nc2ccc(CNC(=O)OC(C)(C)C)cc2)CCNC(=O)c2[nH]cnc2C(=O)Nc2ccc(CNC(=O)OC(C)(C)C)cc2)cc1 | n | n | x | n | 10.6 | n
CCOC(=O)c1c(Nc2ccccc2)sc(/C=C2\C=Nc3ccccc32)c1O | n | n | n | n | n | n
O=C(OCc1nnc(-c2ccc([N+](=O)[O-])cc2)o1)c1ccc(F)c(S(=O)(=O)N2CCOCC2)c1 | n | n | x | n | n | n
CCCSc1nc(C)c(C(C)=O)cc1C#N | n | n | 70.1 | n | n | n
Cc1nc(-c2cccc(NC(=O)c3ccc(-n4cccn4)cc3)c2)cs1 | n | n | x | n | 16 | n
Cc1ccc2nc3n(c(=O)c2c1)-c1cc2ccccc2cc1C(=O)NC3CC(C)C (centres undefined) | x | x | x | n | x | n
N#Cc1ccccc1OCc1cccc(S(=O)(=O)N2CCOCC2)c1 | n | n | x | n | n | n
COc1cccc(Cn2c(=S)[nH]c3ccc(N4CCOCC4)cc3c2=O)c1 | n | n | n | n | 22 | n
Cc1ccc(S(=O)(=O)NCc2ccc(C(=O)N3CCN(c4ccc([N+](=O)[O-])cc4)CC3)cc2)cc1 | n | n | x | n | n | n
CCc1ccc(NC(=O)NCC2CCN(c3ccc(OC)cc3)C2)cc1 (centres undefined) | n | n | n | n | n | n

High-throughput results as filed in PubChem BioAssay.
